Experimental data published in ChEMBL document CHEMBL5705905, “Pharmacological targeting of kinases MST1 and MST2 augments tissue repair and regeneration” (Sci Transl Med, 2016).
Calls of active or inactive are those of the source. The calls are words filed in the database; no cut-off is given here.

Tests used:
[1] = AUC (0 to infinity) in male Sprague-Dawley rat at 10 mg/kg, po measured for 24 hrs by LC-MS/MS analysis; type: ADME, organism-based; settings: in vivo
Procedure, shortened: (§1)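 Sprague-Dawley rats, single intravenous or oral dose. Parameters (half-life, AUC, bioavailability) reported in a supplementary table.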

[2] = system: Mus musculus; test: In vivo inhibition of MST1/2 in wild-type Mst1fl/fl Mst2fl/fl mouse assessed as decrease in YAP phosphorylation level at 1 mg/kg, ip administrated daily for 7 days by immunoblot analysis; type: functional, organism-based; settings: Liver, time 7.0 day
[3] = AUC (0 to t) in male Sprague-Dawley rat at 10 mg/kg, po measured for 24 hrs by LC-MS/MS analysis; type: ADME, organism-based; settings: in vivo; procedure, shortened: as §1
[4] = system: HepG2; test: Induction of apoptosis in human HepG2 cells overexpressing MST2 assessed as viable cells at 3 uM by annexinV staining (Rvb =84.2 %); type: functional; settings: read-out: Activity
[5] = target: Tyrosine-protein kinase receptor Tie-1 (Homo sapiens) (UniProt P35590); test: Inhibition of TIE1 (unknown origin) assessed as remaining activity at 1 uM by Kinome scan method relative to control
[6] = target: Myosin light chain kinase, smooth muscle (Homo sapiens) (UniProt Q15746); test: Inhibition of MYLK (unknown origin) assessed as remaining activity at 1 uM by Kinome scan method relative to control
[7] = target: Serine/threonine-protein kinase TAO3 (Homo sapiens, UniProt Q9H2K8); test: Binding affinity to TAOK3 (unknown origin) assessed as dissociation constant
[8] = target: T1, Serine/threonine-protein kinase 3 (Homo sapiens, UniProt Q13188); test: Inhibition of recombinant His-tagged full-length MST2 (unknown origin) expressing in Escherichia coli assessed as MOB1a phosphorylation level incubated for 30 min in the presence of 100 uM ATP by immunoblot analysis
T1 sequence (Q13188 whole entry): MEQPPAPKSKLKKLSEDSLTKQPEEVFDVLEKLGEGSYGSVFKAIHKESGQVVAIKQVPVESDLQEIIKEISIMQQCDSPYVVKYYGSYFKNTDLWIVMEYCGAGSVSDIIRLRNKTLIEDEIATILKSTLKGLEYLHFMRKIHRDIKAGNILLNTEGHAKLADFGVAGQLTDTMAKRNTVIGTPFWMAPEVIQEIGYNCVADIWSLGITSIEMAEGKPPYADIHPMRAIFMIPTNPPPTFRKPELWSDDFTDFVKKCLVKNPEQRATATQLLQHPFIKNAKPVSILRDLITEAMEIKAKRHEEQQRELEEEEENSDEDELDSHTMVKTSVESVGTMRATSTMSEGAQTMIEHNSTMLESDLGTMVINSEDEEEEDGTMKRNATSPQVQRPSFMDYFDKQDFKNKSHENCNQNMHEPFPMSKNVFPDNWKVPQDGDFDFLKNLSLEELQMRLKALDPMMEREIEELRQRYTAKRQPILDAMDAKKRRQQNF

[9] = target: Serine/threonine-protein kinase D3 (Homo sapiens) (UniProt O94806); test: Inhibition of PRKD3 (unknown origin) assessed as remaining activity at 1 uM by Kinome scan method relative to control
[10] = system: Mus musculus; test: Protection against APAP induced liver injury in mouse assessed as continual expansion of centrilobular necrotic lesions at 1 mg/kg, ip administered at 2.5 hrs by TUNEL staining; type: functional, organism-based
[11] = target: Mitogen-activated protein kinase 15 (Homo sapiens) (UniProt Q8TD08); test: Inhibition of ERK8 (unknown origin) assessed as remaining activity at 1 uM by Kinome scan method relative to control
[12] = target: Aurora kinase A (Homo sapiens) (UniProt O14965); test: Inhibition of AURKA (unknown origin) assessed as remaining activity at 1 uM by Kinome scan method relative to control
Procedure, shortened: (§2)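 Active-site-dependent competition-binding (KINOMEscan) panel of 468 kinases, test compound at 1 μM (from a 10 mM DMSO stock). Read-out is ctrl% = (test signal − positive control signal)/(negative control signal − positive control signal) × 100. DMSO is the negative control (100%) and a control compound is the positive control (0%). Lower ctrl% means tighter binding.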

[13] = target: T1, Serine/threonine-protein kinase 3; test: Inhibition of recombinant His-tagged full-length MST2 (unknown origin) expressing in Escherichia coli assessed as MOB1a phosphorylation level incubated for 30 min in the presence of 10 uM ATP by immunoblot analysis
[14] = target: Protein kinase C iota type (Homo sapiens) (UniProt P41743); test: Inhibition of PRKCI (unknown origin) assessed as remaining activity at 1 uM by Kinome scan method relative to control
[15] = target: Calcium/calmodulin-dependent protein kinase type 1 (Homo sapiens) (UniProt Q14012); test: Inhibition of CAMK1 (unknown origin) assessed as remaining activity at 1 uM by Kinome scan method relative to control
Procedure, shortened: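 KINOMEscan active-site-dependent competition-binding panel of 468 kinases, compound at 1 μM from a DMSO stock. Result reported as ctrl% = (test signal − positive control signal)/(negative control signal − positive control signal) × 100. The negative control is DMSO (100%) and the positive control is a control compound (0%). Lower ctrl% means tighter binding.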

[16] = target: Serine/threonine-protein kinase Chk2 (Homo sapiens) (UniProt O96017); test: Inhibition of CHEK2 (unknown origin) assessed as remaining activity at 1 uM by Kinome scan method relative to control
Procedure, shortened: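 Active-site-dependent competition-binding profiling (KINOMEscan) at 1 μM against a 468-kinase panel; compound supplied from a 10 mM DMSO stock. Read-out is ctrl% = (test signal − positive control signal)/(negative control signal − positive control signal) × 100. DMSO is the negative control (100%) and a control compound the positive control (0%). Lower ctrl% means tighter binding.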

[17] = target: Platelet-derived growth factor receptor beta (Homo sapiens) (UniProt P09619); test: Inhibition of PDGFRbeta (unknown origin) assessed as remaining activity at 1 uM by Kinome scan method relative to control
[18] = target: Receptor tyrosine-protein kinase erbB-4 (Homo sapiens) (UniProt Q15303); test: Inhibition of ERBB4 (unknown origin) assessed as remaining activity at 1 uM by Kinome scan method relative to control
[19] = target: Serine/threonine-protein kinase 38-like (Homo sapiens) (UniProt Q9Y2H1); test: Inhibition of NDR2 (unknown origin) assessed as remaining activity at 1 uM by Kinome scan method relative to control
[20] = target: Serine/threonine-protein kinase BRSK1 (Homo sapiens) (UniProt Q8TDC3); test: Inhibition of BRSK1 (unknown origin) assessed as remaining activity at 1 uM by Kinome scan method relative to control; procedure, shortened: as §2
[21] = Acute toxicity in wild-type mouse assessed as increase in Ki67-positive cells at 1 mg/kg,ip administrated twice daily for 1 to 7 days by Ki67 staining; type: organism-based, Liver; settings: in vivo, time 1-7 day
Procedure, shortened: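 Wild-type mice were dosed once a day before two-thirds partial hepatectomy, then given vehicle or 1 mg/kg i.p. twice per day. Ki67-positive cells were counted in liver sections over postoperative days 1 to 7, n = 5; means ± SD, Student's t test.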

[22] = target: High affinity nerve growth factor receptor (Homo sapiens) (UniProt P04629); test: Inhibition of TRKA (unknown origin) assessed as remaining activity at 1 uM by Kinome scan method relative to control

Chain of Myosin light chain kinase, smooth muscle (Homo sapiens) (Q15746 whole entry): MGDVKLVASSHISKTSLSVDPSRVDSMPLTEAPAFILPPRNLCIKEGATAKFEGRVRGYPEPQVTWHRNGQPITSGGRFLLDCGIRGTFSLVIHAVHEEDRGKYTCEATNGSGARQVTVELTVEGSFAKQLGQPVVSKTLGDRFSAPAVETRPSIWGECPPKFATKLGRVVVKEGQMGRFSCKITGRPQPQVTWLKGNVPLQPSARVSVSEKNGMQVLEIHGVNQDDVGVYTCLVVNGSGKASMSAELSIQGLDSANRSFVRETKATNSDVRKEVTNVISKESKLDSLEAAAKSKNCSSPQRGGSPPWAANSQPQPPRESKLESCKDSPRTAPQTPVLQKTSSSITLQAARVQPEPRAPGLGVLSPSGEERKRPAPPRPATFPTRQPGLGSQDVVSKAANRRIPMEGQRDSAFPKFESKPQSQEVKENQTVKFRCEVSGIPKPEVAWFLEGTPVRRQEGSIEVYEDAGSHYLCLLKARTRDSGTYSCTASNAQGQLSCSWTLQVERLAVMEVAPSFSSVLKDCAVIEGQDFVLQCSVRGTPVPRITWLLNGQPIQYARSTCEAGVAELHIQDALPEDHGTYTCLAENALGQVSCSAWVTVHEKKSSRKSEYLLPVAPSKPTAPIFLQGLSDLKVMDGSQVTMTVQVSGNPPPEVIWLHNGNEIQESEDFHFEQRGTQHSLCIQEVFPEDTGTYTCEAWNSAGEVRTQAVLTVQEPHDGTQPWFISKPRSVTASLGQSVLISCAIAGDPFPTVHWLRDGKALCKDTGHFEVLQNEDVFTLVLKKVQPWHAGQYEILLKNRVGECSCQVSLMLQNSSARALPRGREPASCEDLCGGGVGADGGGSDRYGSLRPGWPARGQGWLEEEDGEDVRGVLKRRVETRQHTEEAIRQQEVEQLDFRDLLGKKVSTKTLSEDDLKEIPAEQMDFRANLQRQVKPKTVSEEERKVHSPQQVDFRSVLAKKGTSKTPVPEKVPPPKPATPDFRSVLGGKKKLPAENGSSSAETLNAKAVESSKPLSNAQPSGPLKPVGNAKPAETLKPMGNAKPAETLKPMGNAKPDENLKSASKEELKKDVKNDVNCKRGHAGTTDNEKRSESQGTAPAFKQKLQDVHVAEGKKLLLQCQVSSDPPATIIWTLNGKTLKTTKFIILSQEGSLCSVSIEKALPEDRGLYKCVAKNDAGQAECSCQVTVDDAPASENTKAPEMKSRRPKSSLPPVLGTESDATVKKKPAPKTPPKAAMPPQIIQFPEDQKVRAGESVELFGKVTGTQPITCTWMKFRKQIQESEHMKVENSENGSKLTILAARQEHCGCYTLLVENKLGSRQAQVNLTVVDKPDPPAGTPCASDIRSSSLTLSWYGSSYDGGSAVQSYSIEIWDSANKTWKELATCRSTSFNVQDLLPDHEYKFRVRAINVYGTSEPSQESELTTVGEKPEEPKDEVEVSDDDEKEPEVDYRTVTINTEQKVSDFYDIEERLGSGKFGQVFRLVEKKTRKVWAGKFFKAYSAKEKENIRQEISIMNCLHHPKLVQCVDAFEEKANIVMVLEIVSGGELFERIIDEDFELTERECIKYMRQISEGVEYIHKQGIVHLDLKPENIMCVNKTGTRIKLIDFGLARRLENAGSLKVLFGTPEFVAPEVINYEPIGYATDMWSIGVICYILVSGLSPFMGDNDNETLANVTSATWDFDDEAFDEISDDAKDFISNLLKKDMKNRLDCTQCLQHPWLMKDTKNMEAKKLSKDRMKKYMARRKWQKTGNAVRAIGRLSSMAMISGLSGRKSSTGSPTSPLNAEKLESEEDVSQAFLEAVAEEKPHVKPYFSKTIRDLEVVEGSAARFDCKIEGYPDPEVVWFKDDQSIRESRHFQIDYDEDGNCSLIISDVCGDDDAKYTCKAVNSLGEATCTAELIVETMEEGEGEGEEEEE
Chain of Serine/threonine-protein kinase Chk2 (Homo sapiens) (O96017 whole entry): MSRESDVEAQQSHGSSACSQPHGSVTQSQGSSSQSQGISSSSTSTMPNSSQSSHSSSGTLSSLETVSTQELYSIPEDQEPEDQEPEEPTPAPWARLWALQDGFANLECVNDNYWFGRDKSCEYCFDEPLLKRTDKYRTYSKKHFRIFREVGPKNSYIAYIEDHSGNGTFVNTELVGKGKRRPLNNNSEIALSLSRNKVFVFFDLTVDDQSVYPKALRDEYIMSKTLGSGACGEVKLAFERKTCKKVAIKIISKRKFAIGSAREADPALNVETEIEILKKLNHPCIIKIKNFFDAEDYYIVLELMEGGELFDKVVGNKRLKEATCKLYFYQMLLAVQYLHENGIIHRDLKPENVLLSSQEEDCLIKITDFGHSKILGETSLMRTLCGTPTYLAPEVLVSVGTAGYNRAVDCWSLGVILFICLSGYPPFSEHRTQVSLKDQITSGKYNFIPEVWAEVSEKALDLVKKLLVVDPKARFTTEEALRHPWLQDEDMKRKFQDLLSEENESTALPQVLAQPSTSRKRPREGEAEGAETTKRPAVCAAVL
Chain of Receptor tyrosine-protein kinase erbB-4 (Homo sapiens) (Q15303 whole entry): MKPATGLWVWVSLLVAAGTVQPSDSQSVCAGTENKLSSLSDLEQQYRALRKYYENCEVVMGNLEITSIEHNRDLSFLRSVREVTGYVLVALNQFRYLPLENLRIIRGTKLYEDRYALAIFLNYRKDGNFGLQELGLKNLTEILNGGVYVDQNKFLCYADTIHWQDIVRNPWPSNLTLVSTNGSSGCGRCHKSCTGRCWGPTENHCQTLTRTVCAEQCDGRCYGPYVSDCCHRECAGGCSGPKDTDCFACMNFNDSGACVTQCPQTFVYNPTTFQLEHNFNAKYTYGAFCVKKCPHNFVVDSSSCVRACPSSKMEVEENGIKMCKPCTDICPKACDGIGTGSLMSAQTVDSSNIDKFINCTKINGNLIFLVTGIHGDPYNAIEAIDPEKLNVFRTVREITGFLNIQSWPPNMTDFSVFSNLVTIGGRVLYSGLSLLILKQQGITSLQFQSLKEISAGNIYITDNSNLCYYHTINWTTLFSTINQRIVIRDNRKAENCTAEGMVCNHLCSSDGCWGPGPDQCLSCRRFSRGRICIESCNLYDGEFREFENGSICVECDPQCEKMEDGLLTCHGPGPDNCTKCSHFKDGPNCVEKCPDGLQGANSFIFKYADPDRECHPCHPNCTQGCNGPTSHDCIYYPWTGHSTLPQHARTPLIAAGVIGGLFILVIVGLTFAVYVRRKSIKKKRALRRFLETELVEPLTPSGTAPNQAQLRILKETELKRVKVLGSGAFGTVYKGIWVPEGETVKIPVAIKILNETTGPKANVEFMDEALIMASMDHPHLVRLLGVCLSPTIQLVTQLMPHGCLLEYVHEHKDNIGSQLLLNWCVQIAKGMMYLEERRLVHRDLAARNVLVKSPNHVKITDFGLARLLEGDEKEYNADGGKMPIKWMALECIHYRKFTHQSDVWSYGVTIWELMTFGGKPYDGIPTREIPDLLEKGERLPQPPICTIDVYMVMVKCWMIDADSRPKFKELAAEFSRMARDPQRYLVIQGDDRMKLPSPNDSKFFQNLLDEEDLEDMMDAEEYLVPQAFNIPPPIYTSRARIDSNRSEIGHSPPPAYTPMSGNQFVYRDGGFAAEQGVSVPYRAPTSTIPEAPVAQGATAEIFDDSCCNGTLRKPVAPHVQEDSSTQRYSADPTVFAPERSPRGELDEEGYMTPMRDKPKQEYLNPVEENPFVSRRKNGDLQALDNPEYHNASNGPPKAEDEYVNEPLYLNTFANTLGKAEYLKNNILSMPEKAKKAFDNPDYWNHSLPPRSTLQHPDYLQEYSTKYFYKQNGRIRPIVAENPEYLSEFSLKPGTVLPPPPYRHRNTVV
Chain of Platelet-derived growth factor receptor beta (Homo sapiens) (P09619 whole entry): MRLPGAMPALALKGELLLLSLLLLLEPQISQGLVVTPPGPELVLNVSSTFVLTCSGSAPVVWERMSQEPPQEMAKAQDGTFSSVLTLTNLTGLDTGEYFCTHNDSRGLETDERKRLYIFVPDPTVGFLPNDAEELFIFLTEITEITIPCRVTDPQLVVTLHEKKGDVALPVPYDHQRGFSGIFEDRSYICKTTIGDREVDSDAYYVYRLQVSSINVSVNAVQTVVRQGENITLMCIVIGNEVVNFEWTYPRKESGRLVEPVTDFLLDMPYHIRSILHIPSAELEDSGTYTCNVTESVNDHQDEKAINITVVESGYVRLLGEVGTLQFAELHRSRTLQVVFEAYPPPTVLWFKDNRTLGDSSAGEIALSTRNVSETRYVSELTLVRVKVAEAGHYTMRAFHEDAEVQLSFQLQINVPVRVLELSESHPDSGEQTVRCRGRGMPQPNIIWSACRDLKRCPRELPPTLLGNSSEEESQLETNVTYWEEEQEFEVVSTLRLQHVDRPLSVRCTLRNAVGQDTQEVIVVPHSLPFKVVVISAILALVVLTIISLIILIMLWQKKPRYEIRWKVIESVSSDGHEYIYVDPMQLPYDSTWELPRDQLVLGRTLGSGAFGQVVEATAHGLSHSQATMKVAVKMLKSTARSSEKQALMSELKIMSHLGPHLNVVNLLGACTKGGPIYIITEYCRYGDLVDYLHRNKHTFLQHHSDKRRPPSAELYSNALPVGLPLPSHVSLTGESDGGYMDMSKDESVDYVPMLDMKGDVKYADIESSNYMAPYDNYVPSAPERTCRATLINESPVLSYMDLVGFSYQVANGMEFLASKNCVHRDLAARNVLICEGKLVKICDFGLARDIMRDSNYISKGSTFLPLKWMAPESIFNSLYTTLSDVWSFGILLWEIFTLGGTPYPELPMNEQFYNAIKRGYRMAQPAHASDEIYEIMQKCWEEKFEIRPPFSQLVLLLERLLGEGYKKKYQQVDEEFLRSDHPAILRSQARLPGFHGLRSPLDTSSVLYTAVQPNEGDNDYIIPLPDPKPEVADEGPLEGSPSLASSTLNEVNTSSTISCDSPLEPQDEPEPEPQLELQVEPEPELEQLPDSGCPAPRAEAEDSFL

For `CN1C(=O)c2sccc2N(C)c2nc(Nc3ccc(S(N)(=O)=O)cc3)ncc21`, the AUC(0-inf) [1] was 1040 ng·h/mL, the inhibition [2] was “Active” and the AUC(0-t) at 24 h [3] was 993 ng·h/mL. It also gave a viability at 3 µM [4] of 93.1%, an Activity [5] of 100% and an Activity [6] of 100%. For the same molecule, the Kd [7] was 610 nM, the IC50 [8] was 280 nM and the Activity [9] was 65%. For the same molecule, the Activity [10] was “Active”, the Activity [11] was 79% and the Activity [12] was 0.05%. For the same molecule, the IC50 [13] was 34 nM, the Activity [14] was 94% and the Activity [15] was 95%. The Activity [16] was 100%, the Activity [17] was 90% and the Activity [18] was 79%. The Activity [19] was 82%, the Activity [20] was 96% and the Activity [21] was “Non-Toxic”. The Activity [22] was 56%.
